From ChEMBL document CHEMBL4000155, “Synthesis and Antileukemic Activities of Piperlongumine and HDAC Inhibitor Hybrids against Acute Myeloid Leukemia Cells” (J Med Chem, 2016)
The source made the active and inactive calls. No cut-off for these calls is given here.

Experiments:
[1] = tested on: CMK; assay: Antiproliferative activity against human CMK cells after 72 hrs by MTT assay; format: functional, cell-based
[2] = tested on: HL-60; assay: Antiproliferative activity against Ara-C resistant human HL60 cells after 72 hrs in presence of SAHA by MTT assay; format: functional, cell-based; conditions: HL-60, 72 h
Outline: (§1)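 AML cell lines grown in RPMI 1640 with 10% FBS (20% for MOLM-13), 2 mM L-glutamine and penicillin/streptomycin at 37 °C, 5% CO2. Ara-C-resistant HL-60 and CMK sublines came from stepwise cytarabine selection and were kept in 600 nM or 300 nM cytarabine respectively. Cells were treated 72 h. MTT 0.05 mg/mL, 3 h at 37 °C, DMSO solubilization, absorbance at 570 nm. IC50 given ± SEM.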

[3] = tested on: U-937; assay: Induction of cell death in p53 null human U937 cells at 1 to 4 uM after 24 hrs by annexin V-FITC/PI staining based flow cytometry; format: functional
Outline: (§2)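 Human U937 AML cells (p53 null) in RPMI 1640 with 10% FBS, 2 mM L-glutamine, penicillin/streptomycin, 37 °C, 5% CO2. Exposed 24 h to compound alone or with SAHA; vehicle DMSO < 0.1% v/v. Annexin V-FITC/PI staining and flow cytometry, reported as % Annexin V+ cells. Three independent experiments in triplicate; one representative shown. EC50 taken as concentration giving 50% Annexin V+ cells versus vehicle.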

[4] = tested on: MOLM-13; assay: Antiproliferative activity against human MOLM13 cells harboring wild type p53/FLT3-ITD mutant after 72 hrs by MTT assay; format: functional, cell-based; conditions: MOLM-13, 72 h
[5] = tested on: U-937; assay: Induction of DNA damage in p53 null human U937 cells at 2 uM after 20 hrs by SYBR gold staining based alkaline comet assay; format: functional, cell-based
Outline: (§3)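 U937 cells treated 20 h with SAHA and PL alone or combined (16 h for hybrids). Alkaline single-cell gel electrophoresis, SYBR Gold staining, microscopy. Median % DNA in tail from 4 replicate gels ± s.e.m.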

[6] = tested on: U-937; assay: Effect on SAHA-induced DNA damage in p53 null human U937 cells assessed as decrease in CHK1 expression level by measuring ratio of CHK1 to beta-actin level at 2 uM after 24 hrs by Western blot analysis relative to control; format: functional
Outline: (§4)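 U937 cells treated 24 h, alone or PL+SAHA. Whole-cell lysates (protease/phosphatase inhibitors) immunoblotted for γH2AX, CHK1, RAD51, Bim and XIAP. Band densitometry normalised to β-actin, then expressed as fold change relative to the untreated control.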

[7] = tested on: HL-60; assay: Antiproliferative activity against human HL60 cells after 72 hrs by MTT assay; format: functional, cell-based; conditions: HL-60, 72 h
[8] = tested on: U-937; assay: Induction of apoptosis in p53 null human U937 cells assessed as decrease in XIAP expression level by measuring ratio of XIAP to beta-actin level at 2 uM after 24 hrs by Western blot analysis relative to control; format: functional; outline: as §4
[9] = tested on: U-937; assay: Induction of DNA damage in p53 null human U937 cells at 2 uM after 20 hrs in presence of SAHA by SYBR gold staining based alkaline comet assay; format: functional, cell-based; outline: as §3
[10] = tested on: U-937; assay: Induction of DNA damage in p53 null human U937 cells assessed as decrease in CHK1 expression level by measuring ratio of CHK1 to beta-actin level at 2 uM after 24 hrs by Western blot analysis relative to control; format: functional; outline: as §4
[11] = tested on: MCF-10A; assay: Cytotoxicity against human MCF10A cells assessed as decrease in cell viability at 0.5 to 5 uM after 24 hrs by MTT assay; format: cell-based
Outline: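 MCF-10A (DMEM/F12, 5% horse serum, hydrocortisone, cholera toxin, insulin, EGF) and U937 (RPMI 1640, 10% FBS) were exposed to 0.5–5 μM, alone or PL+SAHA 1:1, for 24 h. MTT 0.05 mg/mL, 3 h at 37 °C, DMSO solubilization, A570. Viability given as mean ± SD of four to six independent experiments. DMSO <0.1% vehicle control.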

[12] = tested on: U-937; assay: Induction of DNA damage in p53 null human U937 cells assessed as increase in gammaH2AX expression level by measuring ratio of gammaH2AX to beta-actin level at 2 uM after 24 hrs by Western blot analysis relative to control; format: functional; outline: as §4
[13] = tested on: U-937; assay: Antiproliferative activity against p53 null human U937 cells after 72 hrs by MTT assay; format: functional, cell-based; conditions: U-937, 72 h
[14] = tested on: CMK; assay: Antiproliferative activity against Ara-C resistant human CMK cells after 72 hrs in presence of SAHA by MTT assay; format: functional, cell-based; outline: as §1
[15] = tested on: U-937; assay: Induction of apoptosis in p53 null human U937 cells at 2 uM preincubated with NAC for 3 hrs followed by compound addition measured after 24 hrs by annexin V-FITC/PI staining based flow cytometry; format: functional, cell-based
Outline: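 U937 cells preincubated 3 h with 3 mM NAC or vehicle and washed with PBS to remove excess NAC. Then drug alone or with SAHA for 24 h. Apoptosis scored as % Annexin V+ by Annexin V-FITC/PI flow cytometry; vehicle DMSO < 0.1% v/v.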

[16] = tested on: U-937; assay: Induction of apoptosis in p53 null human U937 cells assessed as increase in Bim EL expression level by measuring ratio of Bim EL to beta-actin level at 2 uM after 24 hrs by Western blot analysis relative to control; format: functional; outline: as §4
[17] = tested on: HL-60; assay: Antiproliferative activity against Ara-C resistant human HL60 cells after 72 hrs by MTT assay; format: functional, cell-based; conditions: HL-60, 72 h
[18] = tested on: MV4-11; assay: Antiproliferative activity against human MV4-11 cells after 72 hrs by MTT assay; format: functional, cell-based; conditions: MV4-11, 72 h
[19] = tested on: OCI-AML-3; assay: Antiproliferative activity against human OCI-AML3 cells after 72 hrs by MTT assay; format: functional, cell-based; conditions: OCI-AML-3, 72 h
[20] = Antiproliferative activity against human CMS cells after 72 hrs by MTT assay; format: functional, cell-based; outline: as §1
[21] = organism: Homo sapiens; conditions: at 1 µM
[22] = tested on: CMK; assay: Antiproliferative activity against Ara-C resistant human CMK cells after 72 hrs by MTT assay; format: functional, cell-based
[23] = Antiproliferative activity against human CMY cells after 72 hrs by MTT assay; format: functional, cell-based
[24] = tested on: U-937; assay: Effect on SAHA-induced DNA damage in p53 null human U937 cells assessed as increase in gammaH2AX expression level by measuring ratio of gammaH2AX to beta-actin level at 2 uM after 24 hrs by Western blot analysis relative to control; format: functional; outline: as §4
[25] = tested on: U-937; assay: Induction of apoptosis in p53 null human U937 cells at 4 uM after 24 hrs by annexin V-FITC/PI staining based flow cytometry; format: functional; outline: as §2
[26] = tested on: U-937; assay: Induction of cell death in p53 null human U937 cells after 24 hrs by annexin V-FITC/PI staining based flow cytometry; format: functional; outline: as §2
[27] = tested on: U-937; assay: Induction of apoptosis in p53 null human U937 cells at 2 uM after 24 hrs by annexin V-FITC/PI staining based flow cytometry; format: functional; outline: as §2
[28] = tested on: MOLM-13; assay: Induction of apoptosis in human MOLM13 cells harboring wild type p53/FLT3-ITD mutant at 4 uM after 24 hrs by annexin V-FITC/PI staining based flow cytometry; format: functional
Outline: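 Cells treated 24 h, single agents or SAHA+PL at 1:1 (each drug at the stated concentration). Annexin V-FITC/PI kit staining, then flow cytometry, reported as % Annexin V+ cells. Three independent experiments in triplicate, with data from one representative experiment. DMSO <0.1% vehicle control.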

Row | IC50 [4] [nM] | IC50 [7] [nM] | IC50 [13] [nM] | IC50 [17] [nM] | IC50 [18] [nM] | IC50 [19] [nM] | Compound | IC50 [1] [nM] | Activity [5] | Ratio [8] | Ratio [10] | Activity [11] | Ratio [12] | Activity [15] | Ratio [16] | IC50 [20] [nM] | inhibition [21] | IC50 [22] [nM] | IC50 [23] [nM] | other results
1 | 1840 | 1780 | 2170 | 2250 | 1440 | 1870 | COc1cc(/C=C/C(=O)N2CCC=CC2=O)cc(OC)c1OC [PIPLARTINE] | 2820 | inactive | 1 | 1 | Non-Toxic | 1 | inactive | 1 | 3100 | inactive | 1910 | 1620 | IC50 [2]: 1130 nM; Activity [3]: Active; Ratio [6]: 0.8; Activity [9]: Active; IC50 [14]: 422 nM; Ratio [24]: 4.1
2 | 454 | 357 | 498 | 692 | 230 | 615 | COc1cc(/C=C/C(=O)N2CCC=CC2=O)cc(OC)c1OCCCCCCC(=O)NO | 256 | Active | 0.6 | 0.7 | Non-Toxic | 4.5 | inactive | 1.8 | 385 | Active | 215 | 185 | Activity [25]: 88.5%; Activity [26]: Dose-dependent effect; Activity [27]: 56.9%; Activity [28]: 80.3%
